Experimental data gathered from unrelated publications.
Lines come from different studies, so protocols differ. Values after ≈ are worked out from the molar mass of the structure shown.

SMILES | organism | assay | system | setting | measurement | result
Cc1c(NN=C2SC(CC#N)=NC2=O)c(=O)n(-c2ccccc2)n1C | Klebsiella pneumoniae | microbial growth, well diffusion |  | 100000 µg/mL | inhibition zone | 15 mm
Cc1c(CN(C)C(=O)/C=C/c2cnc3c(c2)CC(CCN)C(=O)N3)oc2ccccc12.Cl (stereo not drawn) | Klebsiella pneumoniae | microbial growth, broth dilution | BAA2342 |  | MIC | 16 µg/mL
Cc1cccc2[nH]ccc12 | Cryptosporidium parvum | parasite growth | HCT-8 | 24 h, intracellular | EC90 | 552 µM
COc1ccc(-n2cc(COC3=CC(=O)c4ccccc4C3=O)nn2)cc1 | Klebsiella pneumoniae | microbial growth, broth dilution | ATCC700603 |  | IC50 | 137 µg/mL (≈ 379 µM)
CC(C)(NC(=O)c1cc2c(Cl)cc(Cl)cc2[nH]1)c1cn(Cc2ccc(Cl)c(Cl)c2)nn1 | Cryptosporidium parvum | parasite growth, imaging | HCT-8 | 11 µM, 72 h, intracellular | inhibition | > 60%
NCCCCCN | Cryptosporidium parvum | parasite growth, imaging | HCT-8 | 1 mM, 24 h, intracellular | activity vs control | 96.3%
CCOC(=O)c1c(N)csc1-c1cn(-c2ccccc2)nc1-c1ccc(C)cc1 | Klebsiella pneumoniae | microbial killing, broth dilution |  |  | MBC | 0.25 µg/mL (≈ 0.62 µM)
O=C(O)CN1C(=O)/C(=C/c2ccc(-c3ccc(N(c4ccccc4)c4ccccc4)cc3)c3ccccc23)SC1=S | Streptococcus pneumoniae | microbial killing, broth dilution | ATCC49619 |  | MBC | > 1000 µg/mL
CCCCS(=O)(=O)Oc1cc(C(C)C)ccc1C | Klebsiella pneumoniae | microbial growth, broth dilution | ATCC700603 |  | IC50 | 95.5 µg/mL (≈ 353 µM)
O=C1NC(=S)S/C1=C\c1ccc(-c2ccc(N(c3ccccc3)c3ccccc3)cc2)c2ccccc12 | Streptococcus pneumoniae | microbial killing, broth dilution | ATCC49619 |  | MBC | > 1000 µg/mL
N#CC(=Cc1cn(-c2ccccc2)nc1-c1ccccc1)C1=NC(=O)CS1 | Klebsiella pneumoniae | microbial growth, well diffusion |  | 100000 µg/mL | inhibition zone | 27 mm
O=C(O)c1cccnc1 | Cryptosporidium parvum | parasite growth, imaging | HCT-8 | 1 mM, 24 h, intracellular | activity vs control | 90.3%
O=C1NC(=S)S/C1=C\c1ccc(-c2ccc(N(c3ccccc3)c3ccccc3)cc2)cc1 | Streptococcus pneumoniae | microbial killing, broth dilution | ATCC49619 |  | MBC | > 1000 µg/mL
Cc1ncc(CO)c(C(=O)O)c1O | Cryptosporidium parvum | parasite growth, imaging | HCT-8 | 1 mM, 24 h, intracellular | activity vs control | 105%
O=C(O)CN1C(=O)/C(=C/c2ccc(-c3ccc(N(c4ccccc4)c4ccccc4)cc3)c3ccccc23)NC1=S | Streptococcus pneumoniae | microbial growth, broth dilution | ATCC49619 |  | MIC | > 1000 µg/mL
O=C(O)CCc1ccc(O)cc1 | Cryptosporidium parvum | parasite growth, imaging | HCT-8 | 1 mM, 24 h, intracellular | activity vs control | 90.5%
O=C(O)CN1C(=O)/C(=C/c2ccc(-c3ccc(N(c4ccccc4)c4ccccc4)cc3)cc2)NC1=S | Streptococcus pneumoniae | microbial growth, broth dilution | ATCC49619 |  | MIC | 62.5 µg/mL (≈ 124 µM)

SMILES | organism | assay | system | setting | measurement | result
CC(C)(NC(=O)c1cc2c(Cl)cc(Cl)cc2[nH]1)c1cn(Cc2cccc(Cl)c2)nn1 | Cryptosporidium parvum | parasite growth, imaging | HCT-8 | 11 µM, 72 h, intracellular | inhibition | > 60%
O=C1NC(=S)N/C1=C\c1c2ccccc2c(-c2ccc(N(c3ccccc3)c3ccccc3)cc2)c2ccccc12 | Streptococcus pneumoniae | microbial growth, broth dilution | ATCC49619 |  | MIC | > 1000 µg/mL
Cc1ccc(C(C)C)cc1OCc1cn(-c2ccc(S(N)(=O)=O)cc2)nn1 | Klebsiella pneumoniae | microbial growth, broth dilution | ATCC700603 |  | IC50 | 602 µg/mL (≈ 1560 µM)
N#CC(=Cc1ccc(Cl)cc1)C1=NC(=O)C(=Cc2cn(-c3ccccc3)nc2-c2ccccc2)S1 | Klebsiella pneumoniae | microbial growth, well diffusion |  | 100000 µg/mL | inhibition zone | 21 mm
O=S(=O)(Oc1cccc2cccnc12)c1cccs1 | Klebsiella pneumoniae | microbial growth, broth dilution | ATCC700603 |  | IC50 | 443 µg/mL (≈ 1520 µM)
CCOC(=O)c1c(N)csc1-c1cn(-c2ccccc2)nc1-c1ccccc1 | Klebsiella pneumoniae | microbial growth, well diffusion |  | 100000 µg/mL | inhibition zone | 22 mm
Clc1ccc(-n2cc(COc3cccc4cccnc34)nn2)cc1 | Klebsiella pneumoniae | microbial growth, broth dilution | ATCC700603 |  | IC50 | 554 µg/mL (≈ 1650 µM)
CCCCC[C@H](O)/C=C/[C@H]1[C@H](O)CC(=O)[C@@H]1C/C=C\CCCC(=O)O | Cryptosporidium parvum | parasite growth, imaging | HCT-8 | 50 µM, 24 h, intracellular | activity vs control | 88.5%
O=C1NC(=S)N/C1=C\c1ccc(-c2ccc(N(c3ccccc3)c3ccccc3)cc2)c2ccccc12 | Streptococcus pneumoniae | microbial killing, broth dilution | ATCC49619 |  | MBC | > 1000 µg/mL
CC(C)(NC(=O)c1cc2c(F)cc(F)cc2[nH]1)c1cn(Cc2cccc(Cl)c2)nn1 | Cryptosporidium parvum | parasite growth, imaging | HCT-8 | 11 µM, 72 h, intracellular | inhibition | ~30%
c1ccc(-n2cc(COc3cccc4cccnc34)nn2)cc1 | Klebsiella pneumoniae | microbial growth, broth dilution | ATCC700603 |  | IC50 | 401 µg/mL (≈ 1330 µM)
O=C(O)CN1C(=O)/C(=C/c2c3ccccc3c(-c3ccc(N(c4ccccc4)c4ccccc4)cc3)c3ccccc23)SC1=S | Streptococcus pneumoniae | microbial growth, broth dilution | ATCC49619 |  | MIC | > 1000 µg/mL
CNCC(=O)O | Cryptosporidium parvum | parasite growth, imaging | HCT-8 | 1 mM, 24 h, intracellular | activity vs control | 98%
O=C1C=C(OCc2cn(-c3ccc(Cl)cc3)nn2)C(=O)c2ccccc21 | Klebsiella pneumoniae | microbial growth, broth dilution | ATCC700603 |  | IC50 | 348 µg/mL (≈ 951 µM)
Oc1ccc2cc[nH]c2c1 | Cryptosporidium parvum | parasite growth | HCT-8 | 24 h, intracellular | EC50 | 722 µM
O=C1C=C(OCc2cn(-c3ccccc3)nn2)C(=O)c2ccccc21 | Klebsiella pneumoniae | microbial growth, broth dilution | ATCC700603 |  | IC50 | 223 µg/mL (≈ 674 µM)
